Active and inactive are the calls of the source. The calls are words filed in the database; no cut-off is given here.
Assays:
[1] = target: T1, Lysine-specific demethylase 7A (Homo sapiens, UniProt Q6ZMT4); assay: Inhibition of KDM7A (unknown origin) using K27me2 peptide as substrate by MALDI assay
T1 sequence (Q6ZMT4 whole entry): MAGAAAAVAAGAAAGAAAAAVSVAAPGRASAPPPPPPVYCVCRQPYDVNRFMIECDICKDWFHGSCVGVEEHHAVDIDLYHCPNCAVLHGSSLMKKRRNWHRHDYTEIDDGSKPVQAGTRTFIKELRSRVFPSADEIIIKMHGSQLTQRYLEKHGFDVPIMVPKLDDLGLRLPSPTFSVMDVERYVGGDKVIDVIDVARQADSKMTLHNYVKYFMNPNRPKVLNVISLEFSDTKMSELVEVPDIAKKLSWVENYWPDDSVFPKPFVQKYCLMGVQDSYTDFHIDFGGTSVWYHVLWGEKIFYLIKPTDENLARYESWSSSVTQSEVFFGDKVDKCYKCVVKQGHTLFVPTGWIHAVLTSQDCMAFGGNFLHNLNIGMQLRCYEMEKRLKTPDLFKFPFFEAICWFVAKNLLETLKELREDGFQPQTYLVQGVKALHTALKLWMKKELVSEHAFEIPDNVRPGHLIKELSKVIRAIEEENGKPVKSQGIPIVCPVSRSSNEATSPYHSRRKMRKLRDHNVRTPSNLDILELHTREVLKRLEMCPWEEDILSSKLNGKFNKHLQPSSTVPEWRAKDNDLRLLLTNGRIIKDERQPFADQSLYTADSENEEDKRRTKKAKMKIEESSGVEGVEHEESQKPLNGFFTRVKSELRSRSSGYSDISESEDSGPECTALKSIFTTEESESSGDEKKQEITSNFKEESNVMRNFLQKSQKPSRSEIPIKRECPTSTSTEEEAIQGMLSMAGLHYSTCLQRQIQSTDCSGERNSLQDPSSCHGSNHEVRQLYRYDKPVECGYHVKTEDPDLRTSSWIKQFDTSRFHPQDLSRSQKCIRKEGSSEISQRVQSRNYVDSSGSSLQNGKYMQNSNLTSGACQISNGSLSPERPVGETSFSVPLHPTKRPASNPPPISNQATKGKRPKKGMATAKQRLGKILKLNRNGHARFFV

[2] = target: T2, Lysine-specific demethylase 4C (Homo sapiens, UniProt Q9H3R0); assay: Inhibition of KDM4C (unknown origin) using H3K9me3 peptide and 2-oxoglutarate as substrate after 1 hr by FDH-coupled assay
T2 sequence (Q9H3R0 whole entry): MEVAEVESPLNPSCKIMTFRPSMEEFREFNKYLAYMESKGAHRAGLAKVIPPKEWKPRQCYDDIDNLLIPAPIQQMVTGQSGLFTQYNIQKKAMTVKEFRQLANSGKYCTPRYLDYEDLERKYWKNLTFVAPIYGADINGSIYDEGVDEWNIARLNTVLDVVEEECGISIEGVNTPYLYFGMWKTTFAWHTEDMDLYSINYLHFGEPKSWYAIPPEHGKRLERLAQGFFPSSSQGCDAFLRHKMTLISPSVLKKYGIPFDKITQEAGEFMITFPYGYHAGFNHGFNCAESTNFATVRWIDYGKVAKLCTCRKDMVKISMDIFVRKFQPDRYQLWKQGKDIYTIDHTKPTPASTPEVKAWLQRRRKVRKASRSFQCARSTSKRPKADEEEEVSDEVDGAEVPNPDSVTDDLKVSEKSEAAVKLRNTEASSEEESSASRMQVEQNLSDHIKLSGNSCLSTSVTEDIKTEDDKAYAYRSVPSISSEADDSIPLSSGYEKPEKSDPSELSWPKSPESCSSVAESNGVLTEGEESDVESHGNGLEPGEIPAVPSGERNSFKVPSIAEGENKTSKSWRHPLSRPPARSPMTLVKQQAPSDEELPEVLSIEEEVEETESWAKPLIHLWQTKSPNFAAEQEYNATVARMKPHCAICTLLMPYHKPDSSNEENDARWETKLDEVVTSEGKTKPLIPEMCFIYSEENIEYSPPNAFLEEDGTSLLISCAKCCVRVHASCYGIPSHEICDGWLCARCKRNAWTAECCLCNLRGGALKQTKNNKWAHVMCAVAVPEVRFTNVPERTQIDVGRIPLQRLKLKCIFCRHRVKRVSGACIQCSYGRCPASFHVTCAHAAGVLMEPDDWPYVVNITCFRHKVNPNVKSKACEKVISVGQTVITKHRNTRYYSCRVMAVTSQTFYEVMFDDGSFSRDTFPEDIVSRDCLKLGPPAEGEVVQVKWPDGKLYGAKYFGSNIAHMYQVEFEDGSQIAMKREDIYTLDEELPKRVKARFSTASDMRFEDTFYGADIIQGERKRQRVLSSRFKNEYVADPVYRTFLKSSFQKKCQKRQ

[3] = target: T3, Lysine-specific demethylase 7A/7B (Homo sapiens) (UniProt Q9UPP1+Q6ZMT4); assay: Inhibition of KDM7A/7B in human KYSE-150 cells assessed as H3K27me2 level at GI50 after 24 hrs by Western blot analysis; type: cell-based
How it was run: (§1)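 Cells (5×10^5) were treated for 24 h in OPTI-MEM and lysed in SDS buffer. Equal protein amounts, set by Bradford assay, were resolved on 4–20% SDS-PAGE and blotted. Blots were probed with anti-H3K27me2 (1:1000) and anti-H3 (1:100000) as loading reference, detected with an HRP secondary antibody, and visualized by ECL.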

[4] = test system: N2a; assay: Growth inhibition of mouse N2A cells after 48 hrs by MTT assay; type: functional
How it was run: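 Cells were seeded at 5000/well in RPMI 1640 with 10% FBS and allowed to attach overnight, then exposed for 48 h at 37 °C in 5% CO2. MTT was added for 3 h, and the dye was solubilized in HCl–2-propanol and read at 560 nm (reference 750 nm).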

[5] = Cell cycle arrest in human KYSE-150 cells assessed as increase in G0/G1 phase after 24 hrs by FACS analysis; type: functional, cell-based
How it was run: (§2)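 HeLa or KYSE150 cells (5×10^5) were exposed for 24 h to 10 or 100 μM in RPMI 1640 with 10% FBS, then trypsinized. Cells were fixed in ice-cold 70% ethanol, PBS-washed and stained with propidium iodide (10 μg/mL) plus RNase A (0.2 mg/mL) for 30 min at 25 °C. Phase distribution was read by flow cytometry.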

[6] = test system: HeLa; assay: Cell cycle arrest in human HeLa cells assessed as increase in G0/G1 phase after 24 hrs by FACS analysis; type: functional, cell-based; how it was run: as §2
[7] = target: Lysine-specific demethylase 6A (Homo sapiens, UniProt O15550); assay: Inhibition of human recombinant KDM6A after 120 mins
[8] = test system: HeLa; assay: Cell cycle arrest in human HeLa cells assessed as reduction in G2/M phase after 24 hrs by FACS analysis; type: functional, cell-based; how it was run: as §2
[9] = Cell cycle arrest in human KYSE-150 cells assessed as reduction in G2/M phase after 24 hrs by FACS analysis; type: functional, cell-based; how it was run: as §2
[10] = target: T3, Lysine-specific demethylase 7A/7B (Homo sapiens); assay: Inhibition of KDM7A/7B in human HeLa cells assessed as H3K27me2 level at GI50 after 24 hrs by Western blot analysis; type: cell-based; how it was run: as §1

T3 sequence (Q9UPP1 whole entry, looked up, one chain of several): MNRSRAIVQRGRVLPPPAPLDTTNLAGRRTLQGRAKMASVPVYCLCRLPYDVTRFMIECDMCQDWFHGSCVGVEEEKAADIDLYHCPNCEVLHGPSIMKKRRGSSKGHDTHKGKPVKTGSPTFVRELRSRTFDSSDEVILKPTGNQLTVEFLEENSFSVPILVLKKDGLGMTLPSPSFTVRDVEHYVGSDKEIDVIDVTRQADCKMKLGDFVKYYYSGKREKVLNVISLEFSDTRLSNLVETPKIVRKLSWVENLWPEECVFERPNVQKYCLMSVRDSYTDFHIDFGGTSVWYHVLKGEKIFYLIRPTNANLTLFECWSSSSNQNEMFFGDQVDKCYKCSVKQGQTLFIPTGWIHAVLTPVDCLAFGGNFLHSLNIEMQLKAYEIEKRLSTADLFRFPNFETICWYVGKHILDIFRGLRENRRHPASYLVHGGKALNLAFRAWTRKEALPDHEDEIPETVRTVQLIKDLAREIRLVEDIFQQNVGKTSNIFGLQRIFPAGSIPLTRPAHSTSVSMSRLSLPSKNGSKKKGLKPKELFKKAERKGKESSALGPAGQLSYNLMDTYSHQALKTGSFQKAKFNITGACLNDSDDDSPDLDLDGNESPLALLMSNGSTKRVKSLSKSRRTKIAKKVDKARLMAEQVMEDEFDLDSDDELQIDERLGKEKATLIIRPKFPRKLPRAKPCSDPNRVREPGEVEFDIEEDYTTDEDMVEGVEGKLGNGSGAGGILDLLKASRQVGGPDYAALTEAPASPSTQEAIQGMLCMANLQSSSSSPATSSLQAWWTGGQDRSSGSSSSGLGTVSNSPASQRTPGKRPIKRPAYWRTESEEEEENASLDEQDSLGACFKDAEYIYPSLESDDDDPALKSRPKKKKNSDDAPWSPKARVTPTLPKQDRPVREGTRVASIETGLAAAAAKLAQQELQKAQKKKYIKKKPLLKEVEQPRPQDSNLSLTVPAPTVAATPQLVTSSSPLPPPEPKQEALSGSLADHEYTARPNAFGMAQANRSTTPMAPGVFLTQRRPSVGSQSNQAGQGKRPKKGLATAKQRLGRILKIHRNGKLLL
Lysine-specific demethylase 6A, sequence (O15550 whole entry): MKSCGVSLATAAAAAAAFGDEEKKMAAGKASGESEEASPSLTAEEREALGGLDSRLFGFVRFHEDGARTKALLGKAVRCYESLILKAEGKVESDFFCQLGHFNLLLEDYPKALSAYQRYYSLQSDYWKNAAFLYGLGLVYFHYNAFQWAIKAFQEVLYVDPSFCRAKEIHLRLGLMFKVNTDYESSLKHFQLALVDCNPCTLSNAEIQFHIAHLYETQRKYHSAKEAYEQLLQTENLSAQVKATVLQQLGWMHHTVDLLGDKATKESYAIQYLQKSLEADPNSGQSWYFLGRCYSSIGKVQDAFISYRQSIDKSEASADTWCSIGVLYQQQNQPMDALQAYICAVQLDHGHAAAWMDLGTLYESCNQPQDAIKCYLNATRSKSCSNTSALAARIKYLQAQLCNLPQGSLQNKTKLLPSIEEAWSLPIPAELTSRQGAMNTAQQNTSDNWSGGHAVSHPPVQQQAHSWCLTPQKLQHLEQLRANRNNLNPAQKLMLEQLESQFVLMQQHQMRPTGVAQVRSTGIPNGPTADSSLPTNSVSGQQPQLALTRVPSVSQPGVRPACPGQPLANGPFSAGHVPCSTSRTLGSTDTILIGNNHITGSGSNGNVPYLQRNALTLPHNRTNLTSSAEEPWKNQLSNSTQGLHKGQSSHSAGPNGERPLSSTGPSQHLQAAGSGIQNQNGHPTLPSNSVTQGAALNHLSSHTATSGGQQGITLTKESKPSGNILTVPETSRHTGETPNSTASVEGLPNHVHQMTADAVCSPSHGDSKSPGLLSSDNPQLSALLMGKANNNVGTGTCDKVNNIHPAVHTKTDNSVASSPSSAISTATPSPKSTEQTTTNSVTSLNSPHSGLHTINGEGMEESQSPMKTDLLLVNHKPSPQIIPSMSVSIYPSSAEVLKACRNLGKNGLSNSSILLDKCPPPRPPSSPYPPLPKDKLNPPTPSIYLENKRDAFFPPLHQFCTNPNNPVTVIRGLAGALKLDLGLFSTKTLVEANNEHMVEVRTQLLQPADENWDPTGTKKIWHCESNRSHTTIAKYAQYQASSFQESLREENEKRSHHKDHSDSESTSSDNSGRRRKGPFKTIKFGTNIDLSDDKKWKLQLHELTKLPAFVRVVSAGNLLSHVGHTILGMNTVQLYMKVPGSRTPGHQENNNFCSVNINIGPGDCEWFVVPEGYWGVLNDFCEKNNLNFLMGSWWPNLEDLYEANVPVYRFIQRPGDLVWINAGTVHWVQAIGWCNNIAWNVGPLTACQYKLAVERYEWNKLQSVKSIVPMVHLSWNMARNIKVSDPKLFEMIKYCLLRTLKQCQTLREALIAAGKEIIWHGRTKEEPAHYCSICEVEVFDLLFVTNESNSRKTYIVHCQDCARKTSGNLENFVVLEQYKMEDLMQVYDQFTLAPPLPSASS

| Structure (SMILES) | IC50 [1] [µM] | IC50 [2] [µM] | inhibition [3] | GI50 [4] [µM] | Activity [5] | Activity [6] | IC50 [7] [µM] | Activity [8] | Activity [9] | inhibition [10] |
| --- | --- | --- | --- | --- | --- | --- | --- | --- | --- | --- |
| CN(C)CCCCCCCCC(=O)N(O)CCC(=O)O | 1.6 | 2.2 | – | – | – | – | – | – | – | – |
| O=C(O)CCN(O)C(=O)CCCCCCCCC1CC1 | 0.2 | 83 | Active | 86 | Dose-dependent effect | Dose-dependent effect | > 100 | Dose-dependent effect | Dose-dependent effect | Active |
